What all share (type): functional
The subject of assay [1] is Brassica napus. Description: Preemergence herbicidal activity against Brassica napus (oilseed rape) under greenhouse condition at 1.5 kg/ha applied immediately after seed planting. The gist of the method: (§1)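 Seeds sown in 6-cm-diameter boxes of artificial mixed soil. Boxes were kept under plastic film until emergence to hold moisture, and plants were grown in a greenhouse. Above-ground fresh weight was weighed 10 days after treatment. Control efficiency is reported as percent inhibition.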

Assay [2] has as its system Brassica napus. Kind of assay: Postemergence herbicidal activity against Brassica napus (oilseed rape) under greenhouse condition at 750 g/ha applied after expansion of true leaf. The gist of the method:
as §1

Assay [3] relates to Medicago sativa. Kind of assay: Postemergence herbicidal activity against Medicago sativa (alfalfa) under greenhouse condition at 1.5 kg/ha applied after expansion of true leaf. The gist of the method: as §1
Assay [4] deals with Amaranthus retroflexus. Description: Post-emergence herbicidal activity against Amaranthus retroflexus under greenhouse condition at 750 g/ha applied after expansion of true leaf. Summed up: as §1
For assay [5], the system named is Brassica napus. Kind of assay: Postemergence herbicidal activity against Brassica napus (oilseed rape) under greenhouse condition at 375 g/ha applied after expansion of true leaf. Summed up:
as §1

Assay [6] deals with Brassica napus. Description: Postemergence herbicidal activity against Brassica napus (oilseed rape) under greenhouse condition at 18.75 g/ha applied after expansion of true leaf. Summed up:
as §1

Assay [7] relates to Brassica napus. Kind of assay: Postemergence herbicidal activity against Brassica napus (oilseed rape) under greenhouse condition at 75 g/ha applied after expansion of true leaf. The gist of the method: as §1
Assay [8] deals with Amaranthus retroflexus. Kind of assay: (§2) Post-emergence herbicidal activity against Amaranthus retroflexus under greenhouse condition at […] applied after expansion of true leaf. The gist of the method: as §1
Assay [9] concerns Brassica napus. Kind of assay: Postemergence herbicidal activity against Brassica napus (oilseed rape) under greenhouse condition at 37.5 g/ha applied after expansion of true leaf. The gist of the method: as §1
The subject of assay [10] is Amaranthus retroflexus. Description: Post-emergence herbicidal activity against Amaranthus retroflexus under greenhouse condition at 1.5 kg/ha applied after expansion of true leaf. The gist of the method:
as §1

Assay [11] has as its system Brassica napus. Description: Postemergence herbicidal activity against Brassica napus (oilseed rape) under greenhouse condition at 1.5 kg/ha applied after expansion of true leaf. Summed up:
as §1

Assay [12] has as its system Brassica napus. Description: Postemergence herbicidal activity against Brassica napus (oilseed rape) under greenhouse condition at 187.5 g/ha applied after expansion of true leaf. The gist of the method: as §1
Assay [13] concerns Medicago sativa. Description: Preemergence herbicidal activity against Medicago sativa (alfalfa) under greenhouse condition at 1.5 kg/ha applied immediately after seed planting. The gist of the method:
as §1

The test system of assay [14] is Amaranthus retroflexus. Description: Pre-emergence herbicidal activity against Amaranthus retroflexus under greenhouse condition at 1.5 kg/ha applied immediately after seed planting. The gist of the method:
as §1

Assay [15] relates to Brassica napus. Description: Postemergence herbicidal activity against Brassica napus (oilseed rape) under greenhouse condition at 150 g/ha applied after expansion of true leaf. Summed up: as §1
For assay [16], the system named is Amaranthus retroflexus. The assay is described as §2. Summed up:
as §1
This is another data set of the same source.

Assay [17] has as its system Brassica napus. Kind of assay: Postemergence herbicidal activity against Brassica napus (oilseed rape) under greenhouse condition at 300 g/ha applied after expansion of true leaf. Summed up:
as §1

The values that follow come from ChEMBL document CHEMBL3044690, “Synthesis and herbicidal activity of 2-cyano-3-(2-chlorothiazol-5-yl)methylaminoacrylates” (2004).

On to `CCOCCOC(=O)/C(C#N)=C(\NCc1cnc(Cl)s1)C(C)C`, for which the Activity with Brassica napus [1] came out at 96%; in the assay on Brassica napus [2], 100%; in the assay on Medicago sativa [3] it was 19%; with Amaranthus retroflexus [4] it was 100%; in the assay with Brassica napus [5], 100%; in the assay with Brassica napus [6], 15%. Also, the Activity is recorded as 98% with Brassica napus [7]; 67% in the assay on Amaranthus retroflexus [8]; 52% with Brassica napus [9]; 96% in the assay on Amaranthus retroflexus [10]; 100% in the assay on Brassica napus [11]; 100% with Brassica napus [12]. Further, the Activity in the assay with Medicago sativa [13] was 16%; in the assay on Amaranthus retroflexus [14], 54%; in the assay on Brassica napus [15], 100%; in the assay on Amaranthus retroflexus [16], 81%; with Brassica napus [17], 100%.

With `CCOCCOC(=O)/C(C#N)=C(/C)NCc1cnc(Cl)s1`, the Activity came to 93% in the assay on Brassica napus [1]; 96% in the assay on Brassica napus [2]; 94% in the assay on Medicago sativa [3]; 98% in the assay with Amaranthus retroflexus [4]; 59% with Brassica napus [5]; 73% in the assay with Amaranthus retroflexus [8]. Besides, the Activity with Amaranthus retroflexus [10] is recorded as 100%; with Brassica napus [11], 95%; with Brassica napus [12], 39%; in the assay on Medicago sativa [13], 47%; in the assay with Amaranthus retroflexus [14], 87%; in the assay with Amaranthus retroflexus [16] it was 78%.

As for `CCOCCOC(=O)/C(C#N)=C(\NCc1ccc(Cl)cc1)C(C)C`, the Activity came to 0% in the assay on Brassica napus [1]; 28% with Medicago sativa [3]; 94% in the assay with Amaranthus retroflexus [10]; 96% in the assay with Brassica napus [11]; 0% in the assay on Medicago sativa [13]; 52% with Amaranthus retroflexus [14].

With `CCOCCOC(=O)/C(C#N)=C(\NCc1cnc(Cl)s1)SC`, the Activity with Brassica napus [1] came out at 40%; with Brassica napus [2] it was 100%; in the assay on Medicago sativa [3], 49%; with Amaranthus retroflexus [4] it was 91%; with Brassica napus [5] it was 57%; in the assay on Amaranthus retroflexus [8], 41%. Moreover, the Activity was determined as 78% in the assay on Amaranthus retroflexus [10]; 100% in the assay on Brassica napus [11]; 48% with Brassica napus [12]; 28% in the assay on Medicago sativa [13]; 76% with Amaranthus retroflexus [14]; 48% with Amaranthus retroflexus [16].

For the molecule `COCCOC(=O)/C(C#N)=C(/C)NCc1cnc(Cl)s1`, the Activity worked out at 78% in the assay on Brassica napus [1]; 26% with Medicago sativa [3]; 81% in the assay on Amaranthus retroflexus [10]; 100% with Brassica napus [11]; 0% in the assay with Medicago sativa [13]; 45% in the assay with Amaranthus retroflexus [14].

On to `CCOCCOC(=O)/C(C#N)=C(/CC)NCc1cnc(Cl)s1`, for which the Activity with Brassica napus [1] was 91%; in the assay on Brassica napus [2] it was 69%; with Medicago sativa [3], 70%; with Amaranthus retroflexus [4] it was 57%; in the assay on Brassica napus [5], 60%; with Amaranthus retroflexus [8], 42%. Also, the Activity in the assay with Amaranthus retroflexus [10] worked out at 83%; in the assay with Brassica napus [11], 100%; in the assay on Brassica napus [12] it was 29%; in the assay with Medicago sativa [13], 46%; in the assay with Amaranthus retroflexus [14], 70%; with Amaranthus retroflexus [16], 50%.
